Consider 16 compounds from ChEMBL document CHEMBL3244161, “Azabicycloalkanes as analgetics. 3. Structure-activity relationships of 1-phenyl-6-azabicyclo[3.2.1]octanes and absolute stereochemistry of (+)-1-(3-hydroxyphenyl)-6-methyl-6-azabicyclo[3.2.1]octane and its 7-endo-methyl derivative” (J Med Chem, 1977).

A short description of data set [1]: (§1) Acute toxicity in sc dosed mouse. It is filed as organism-based. The following applies: in vivo.
Data set [2] deals with Mus musculus. The experiment in a line: Analgesic activity in sc dosed mouse by hot-plate method. The format is functional.
Data set [3] has as its system Oryctolagus cuniculus. The data set can be described thus: Narcotic antagonist activity in rabbit assessed as inhibition of morphine-induced respiratory depression up to 1 mg/kg, iv. The format is functional, organism-based. Also on record: dose 1 mg/kg. In a few lines:
(§2)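 Rabbits given test compound iv; read-out is antagonism of morphine-induced respiratory depression; expressed as AD50 in mg/kg or as % antagonism at a fixed dose.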

For data set [4], the system named is Rhesus monkey. The experiment in a line: Suppression of abstinence syndrome in morphine-dependent rhesus monkey up to 6 mg/kg. The format is functional, organism-based. Also on record: dose 6 mg/kg. The conditions noted are these: Macaca mulatta.
Data set [5] concerns Mus musculus. The experiment in a line: Analgesic activity in sc dosed mouse assessed as inhibition of AcOH-induced writhing. The following applies: Mus musculus, sc; read-out: ED50. The format is functional.
Data set [6] has as its system Rhesus monkey. The experiment in a line: Suppression of abstinence syndrome in morphine-dependent rhesus monkey up to 8 mg/kg. The format is functional, organism-based. Details: dose 8 mg/kg. The conditions noted are these: Macaca mulatta.
In data set [7] the test system is Oryctolagus cuniculus. The data set can be described thus: Narcotic antagonist activity in iv dosed rabbit assessed as inhibition of morphine-induced respiratory depression. It is filed as functional. Summed up: as §2
In data set [8] the test system is Rhesus monkey. The experiment in a line: Narcotic antagonist activity in morphine-dependent rhesus monkey assessed as mild to severe abstinence at 2 mg/kg. The following applies: Macaca mulatta. It is filed as functional, organism-based. Details: dose 2 mg/kg. In a few lines:
(§3)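 Compound given to nonwithdrawn morphine-dependent monkeys; scored as precipitation of abstinence syndrome, with severity graded from mild to severe over the stated dose range.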

The subject of data set [9] is Rhesus monkey. The data set can be described thus: Suppression of abstinence syndrome in morphine-dependent rhesus monkey up to 16 mg/kg. The format is functional, organism-based. Also on record: dose 16 mg/kg. The conditions noted are these: Macaca mulatta.
Data set [10] concerns Mus musculus. The data set is described as §1. It is filed as organism-based. The following applies: in vivo.
The subject of data set [11] is Rhesus monkey. The experiment in a line: Suppression of abstinence syndrome in morphine-dependent rhesus monkey at 10 mg/kg. The conditions noted are these: Macaca mulatta. Details: dose 10 mg/kg. The format is functional, organism-based.
The test system of data set [12] is Rhesus monkey. The data set can be described thus: Narcotic antagonist activity in morphine-dependent rhesus monkey assessed as mild to severe abstinence at 2 to 8 mg/kg. The format is functional, organism-based. The following applies: Macaca mulatta. Summed up:
as §3

Data set [13] relates to Rhesus monkey. The experiment in a line: Suppression of abstinence syndrome in morphine-dependent rhesus monkey at 1 mg/kg. Also on record: dose 1 mg/kg. The format is functional, organism-based. The conditions noted are these: Macaca mulatta.
In data set [14] the test system is Oryctolagus cuniculus. The data set can be described thus: Narcotic antagonist activity in rabbit assessed as inhibition of morphine-induced respiratory depression at 5 mg/kg, iv. It is filed as functional. In a few lines: as §2
Data set [15] deals with Mus musculus. The data set can be described thus: Analgesic activity in mouse by hot-plate method up to 100 mg/kg, sc. The format is functional, organism-based. Details: dose 100 mg/kg.
For data set [16], the system named is Mus musculus. The experiment in a line: Analgesic activity in mouse assessed as inhibition of AcOH-induced writhing up to 22.5 mg/kg, sc. It is filed as functional, organism-based. Also on record: dose 22.5 mg/kg. (Writhing tests count abdominal constrictions after an irritant is injected.)
Data set [17] relates to Rhesus monkey. The experiment in a line: Narcotic antagonist activity in morphine-dependent rhesus monkey assessed as mild to severe abstinence at 2.5 to 20 mg/kg. It is filed as functional, organism-based. The conditions noted are these: Macaca mulatta. Summed up:
as §3

Data set [18] has as its system Rhesus monkey. The data set can be described thus: Suppression of abstinence syndrome in morphine-dependent rhesus monkey at 5 mg/kg. It is filed as functional, organism-based. Also on record: dose 5 mg/kg. The following applies: Macaca mulatta.
Data set [19] has as its system Rhesus monkey. The experiment in a line: Narcotic antagonist activity in morphine-dependent rhesus monkey assessed as mild to moderate abstinence at 3 to 12 mg/kg. The conditions noted are these: Macaca mulatta. It is filed as functional, organism-based. In a few lines: as §3
Data set [20] deals with Rhesus monkey. The data set can be described thus: Suppression of abstinence syndrome in morphine-dependent rhesus monkey at 6 mg/kg. The format is functional, organism-based. Also on record: dose 6 mg/kg. The conditions noted are these: Macaca mulatta.
Data set [21] relates to Mus musculus. The data set can be described thus: Analgesic activity in sc dosed mouse assessed as time duration of activity by hot-plate method. The format is functional. For orientation: In hot-plate and tail-flick tests a longer latency is read as antinociception.
The subject of data set [22] is Rhesus monkey. The data set can be described thus: Narcotic antagonist activity in morphine-dependent rhesus monkey assessed as mild to moderate abstinence at 5 to 20 mg/kg. It is filed as functional, organism-based. The following applies: Macaca mulatta. Summed up:
as §3

The subject of data set [23] is Rhesus monkey. The experiment in a line: Narcotic antagonist activity in morphine-dependent rhesus monkey assessed as mild to severe abstinence at 1 to 8 mg/kg. It is filed as functional, organism-based. The conditions noted are these: Macaca mulatta. In a few lines: as §3
In data set [24] the test system is Rhesus monkey. The data set can be described thus: Suppression of abstinence syndrome in morphine-dependent rhesus monkey at 1.5 mg/kg. Also on record: dose 1.5 mg/kg. The conditions noted are these: Macaca mulatta. The format is functional, organism-based.
Data set [25] relates to Rhesus monkey. The data set can be described thus: Narcotic antagonist activity in morphine-dependent rhesus monkey assessed as moderate to severe abstinence at 1.5 to 12 mg/kg. It is filed as functional, organism-based. The conditions noted are these: Macaca mulatta. Summed up:
as §3

For data set [26], the system named is Rhesus monkey. The experiment in a line: Narcotic antagonist activity in morphine-dependent rhesus monkey assessed as precipitation of abstinence up to 8 mg/kg. The format is functional, organism-based. Details: dose 8 mg/kg. The conditions noted are these: Macaca mulatta. In a few lines:
as §3

Data set [27] concerns Rhesus monkey. The data set can be described thus: Suppression of abstinence syndrome in morphine-dependent rhesus monkey at 8 mg/kg. It is filed as functional, organism-based. Also on record: dose 8 mg/kg. The conditions noted are these: Macaca mulatta.
[28] abbreviates: Mus musculus, sc, read-out: ED50.

The source made the active and inactive calls. The calls are words filed in the database; no cut-off is given here.

In general, LD50 refers to the dose at which mortality reaches 50%. One may read the ED50 as the dose that gives a 50% effect, or the effect in half of the subjects. A word on the inhibition in vivo: it is the percentage by which the read-out fell short of the control.

Take `CC1N(CCc2ccccc2)C2CCCC1(c1cccc(O)c1)C2.Cl` (racemic): the median lethal dose (LD50) in [1] was found to be 27.6 mg/kg. Besides, the ED50 in the data set with Mus musculus [2] (setting [28]) amounted to 0.3 mg/kg; with Mus musculus [5], 0.61 mg/kg. The inhibition entry with Oryctolagus cuniculus [3] was “inactive”. Moreover, the outcome in the data set on Rhesus monkey [4] was inactive.
With `CCCCCCN1C2CCCC(c3cccc(O)c3)(C2)C1C.Cl` (racemic), the LD50 in data set [1] worked out at 25.4 mg/kg. In addition, the inhibition result with Oryctolagus cuniculus [3] is “inactive”. In the data set on Mus musculus [5], the ED50 came to 0.27 mg/kg.
In [1], `CC1N(CC2CC2)C2CCCC1(c1cccc(O)c1)C2.Cl` (racemic) registered an LD50 of 59.8 mg/kg. The median effective dose (ED50) in the data set on Mus musculus [2] (setting [28]) was determined as 5.8 mg/kg; in the data set with Mus musculus [5], 2.2 mg/kg. In the data set on Rhesus monkey [6], the outcome was inactive. Moreover, the AD50 in the data set with Oryctolagus cuniculus [7] is 0.1 mg/kg.
With `COc1cccc(C23CCCC(C2)N(CCCC(=O)c2ccc(F)cc2)C3)c1.Cl` (racemic), in data set [1], the LD50 was greater than 225 mg/kg. Also, the results for the median effective dose (ED50) with Mus musculus [2] (setting [28]) and in the data set on Mus musculus [5] were 4.2 mg/kg and 3 mg/kg, respectively. For the same compound, the outcome in the data set with Rhesus monkey [8] and in the data set with Rhesus monkey [9] was inactive.
For the compound `CC(=O)Oc1cccc(C23CCCC(C2)N(C)C3C)c1.Cl` (single isomer, unassigned; (+)), the LD50 in the data set on Mus musculus [10] amounted to 129.5 mg/kg. For the same compound, the figures for the median effective dose (ED50) in the data set on Mus musculus [2] and with Mus musculus [5] were 3.6 mg/kg and 2.4 mg/kg, respectively.
Compound `CC1N(C)C2CCCC1(c1ccccc1)C2.Cl` (racemic) returned an LD50 in data set [1] greater than 30 mg/kg. Besides, the ED50 in the data set with Mus musculus [2] (setting [28]) and in the data set on Mus musculus [5] was 20 mg/kg throughout. The outcome in the data set on Rhesus monkey [11] was inactive.
Consider `CC1N(C)C2CCCC1(c1cccc(O)c1)C2` (racemic; 8), for which the result in the data set on Rhesus monkey [12] was Active. Besides, the result in the data set on Rhesus monkey [13] was inactive.
For the compound `Br.CC1N(C)C2CCCC1(c1cccc(O)c1)C2` (racemic; 9), the LD50 in the data set on Mus musculus [10] amounted to 113.5 mg/kg. Moreover, the ED50 with Mus musculus [5] is 4.9 mg/kg.
The compound `Br.C[C@@H]1N(C)[C@@H]2CCC[C@@]1(c1cccc(O)c1)C2` gave an LD50 in [1] of 82.7 mg/kg. In addition, the inhibition in vivo at 5 mg/kg in the data set with Oryctolagus cuniculus [14] stood at 48%. Moreover, the result in the data set on Mus musculus [15], in the data set on Mus musculus [16] and with Rhesus monkey [18] was inactive. Besides, the outcome in the data set with Rhesus monkey [17] was Active.
Regarding `CN1C[C@]2(c3cccc(O)c3)CCC[C@H]1C2`, the result in the data set with Rhesus monkey [19] was Active. Besides, the LD50 in [1] stood at 90.7 mg/kg. The ED50 in the data set on Mus musculus [2] (setting [28]) worked out at 3.6 mg/kg; with Mus musculus [5], 3.7 mg/kg. Further, the outcome in the data set with Rhesus monkey [20] was inactive. Besides, the Time with Mus musculus [21] was 140 min. In addition, the AD50 in the data set with Oryctolagus cuniculus [7] stood at 4.1 mg/kg.
`CN1C[C@@]2(c3cccc(O)c3)CCC[C@@H]1C2` registered an LD50 in data set [1] of 156 mg/kg. Moreover, in the data set on Mus musculus [2] (setting [28]), the ED50 is 20 mg/kg. In addition, the outcome with Rhesus monkey [11] and with Mus musculus [16] was inactive. For the same compound, in the data set with Oryctolagus cuniculus [14], the inhibition in vivo at 5 mg/kg is 41%. Besides, the result in the data set on Rhesus monkey [22] was Active.
For the compound `CC(=O)Oc1cccc(C23CCCC(C2)N(C)C3C)c1` (single isomer, unassigned; (+)), the result with Rhesus monkey [23] was Active. Also, the result in the data set with Rhesus monkey [13] was inactive.
Turning to `CC(=O)Oc1cccc(C23CCCC(C2)N(C)C3C)c1` (single isomer, unassigned; (-)), in the data set on Rhesus monkey [22], the outcome was Active. Further, the outcome with Mus musculus [15], in the data set with Mus musculus [16] and in the data set on Rhesus monkey [18] was inactive.
Regarding `Br.C[C@H]1N(C)[C@H]2CCC[C@]1(c1cccc(O)c1)C2`, the outcome with Rhesus monkey [24] was inactive. For the same compound, the LD50 in [1] was found to be 123 mg/kg. Also, the ED50 with Mus musculus [2] (setting [28]) was 2.9 mg/kg; with Mus musculus [5], 1.2 mg/kg. Moreover, the inhibition in vivo at 5 mg/kg with Oryctolagus cuniculus [14] is 42%. Moreover, the Time with Mus musculus [21] was 148.6 min. In addition, in the data set on Rhesus monkey [25], the result was Active.
Take `CN1CC2(c3cccc(O)c3)CCCC1C2` (racemic): the LD50 in [1] is 133 mg/kg. In addition, the values for the 50% effective dose (ED50) in the data set on Mus musculus [2] (setting [28]) and in the data set with Mus musculus [5] were 14.3 mg/kg and 12.3 mg/kg, respectively. Further, the outcome in the data set with Rhesus monkey [26] and in the data set with Rhesus monkey [27] was inactive. Besides, the Time in the data set with Mus musculus [21] turned out to be 137 min. Besides, in the data set with Oryctolagus cuniculus [7], the AD50 turned out to be 3.1 mg/kg.
`CC(=O)Oc1cccc(C23CCCC(C2)N(C)C3C)c1` (racemic): the result in the data set on Rhesus monkey [27] was inactive.
